The values below come from ChEMBL document CHEMBL1152946, “6-Amino-2-mercapto-3H-pyrimidin-4-one derivatives as new candidates for the antagonism at the P2Y12 receptors” (Bioorg Med Chem, 2009).

Test [1] in a line: Antiplatelet activity against 10^-5 M ADP-induced human platelet aggregation at 100 uM by light transmission aggregometry. It is filed as functional. An outline of the steps: (§1)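 Platelet-rich plasma came from healthy volunteers' blood collected in sodium citrate (9:1) and spun at 150g, 21 °C for 10 min. Samples were prewarmed to 37 °C with compound (10^-4 M) or vehicle, then ADP was added (final 10^-5 or 10^-6 M). Shape change and aggregation were followed by light transmission for 3 min. Results are % of vehicle aggregation, mean of at least 2 experiments.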

Test [2] can be described thus: Antiplatelet activity against 10^-6 M ADP-induced human platelet aggregation at 100 uM by light transmission aggregometry. The test is classed as functional. In short, it runs like this:
as §1

For test [3], the target named is T1, Adenosine receptor A1 (Homo sapiens) (UniProt P30542).
T1 sequence (whole entry): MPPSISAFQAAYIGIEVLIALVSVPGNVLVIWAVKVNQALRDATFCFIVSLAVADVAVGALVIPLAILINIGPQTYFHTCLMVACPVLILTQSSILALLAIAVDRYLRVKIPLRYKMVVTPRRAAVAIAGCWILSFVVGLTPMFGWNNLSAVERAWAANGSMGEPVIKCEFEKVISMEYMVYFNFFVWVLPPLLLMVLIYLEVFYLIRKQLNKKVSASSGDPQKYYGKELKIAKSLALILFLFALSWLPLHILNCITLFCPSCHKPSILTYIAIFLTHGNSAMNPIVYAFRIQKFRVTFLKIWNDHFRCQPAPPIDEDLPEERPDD
The test is described as follows: Displacement of [3H]DPCPX from human adenosine A1 receptor expressed in CHO cells at 10 uM. The test is classed as cell-based. In short, it runs like this: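 Membranes from CHO cells expressing hA1 (50 µg protein) were incubated with [3H]DPCPX 1 nM in 50 mM Tris HCl pH 7.4 for 120 min at 25 °C. Non-specific binding was defined with 10 µM CHA. Bound ligand was separated by GF/B filtration and counted by scintillation. Results are % displacement of specific binding at the bracketed test concentration, mean ± SEM of four experiments in triplicate.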
A general note: In a radioligand displacement assay an active substance lowers the binding of a labelled ligand.

Test [4] deals with Adenosine receptor A2a (Homo sapiens) (UniProt P29274). Description: Displacement of [3H]ZM241385 from human adenosine A2A receptor expressed in CHO cells at 10 uM. The test is classed as cell-based. In short, it runs like this: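 Membranes from CHO cells expressing hA2A (50 µg protein) were incubated with [3H]ZM-241385 1 nM in 50 mM Tris HCl with 10 mM MgCl2, pH 7.4, for 60 min at 4 °C. Non-specific binding was defined with 1 µM ZM-241385. Samples were filtered on GF/B and counted by scintillation. Results are % displacement at the tested concentration, mean ± SEM of four experiments in triplicate.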
Chain of Adenosine receptor A2a (Homo sapiens) (P29274 whole entry): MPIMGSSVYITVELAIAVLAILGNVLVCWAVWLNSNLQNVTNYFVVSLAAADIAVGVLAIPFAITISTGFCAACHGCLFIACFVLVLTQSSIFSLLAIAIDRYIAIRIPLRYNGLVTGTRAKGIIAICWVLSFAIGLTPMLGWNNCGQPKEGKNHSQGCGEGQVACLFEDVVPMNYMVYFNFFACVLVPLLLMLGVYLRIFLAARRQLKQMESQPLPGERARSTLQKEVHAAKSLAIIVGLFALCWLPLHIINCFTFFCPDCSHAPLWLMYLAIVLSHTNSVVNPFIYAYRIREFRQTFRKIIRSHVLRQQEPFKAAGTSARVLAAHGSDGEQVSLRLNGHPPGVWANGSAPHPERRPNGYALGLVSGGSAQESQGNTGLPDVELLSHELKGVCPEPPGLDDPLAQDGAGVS

The target of test [5] is T2, Adenosine receptor A3 (Homo sapiens) (UniProt P0DMS8).
T2 sequence (whole entry): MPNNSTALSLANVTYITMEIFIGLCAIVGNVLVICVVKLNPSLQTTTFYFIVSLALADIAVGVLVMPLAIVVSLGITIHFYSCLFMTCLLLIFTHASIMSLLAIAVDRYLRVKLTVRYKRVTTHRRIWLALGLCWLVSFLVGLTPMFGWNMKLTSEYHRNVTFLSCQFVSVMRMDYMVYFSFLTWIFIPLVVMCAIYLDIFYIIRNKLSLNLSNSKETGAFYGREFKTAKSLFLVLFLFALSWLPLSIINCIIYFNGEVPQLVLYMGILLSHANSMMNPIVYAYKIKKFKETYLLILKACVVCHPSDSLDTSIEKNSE
The test is described as follows: Displacement of [125I]ABMECA from human adenosine A3 receptor expressed in CHO cells at 10 uM.

Test [6] addresses Adenosine receptor A2b (Homo sapiens) (UniProt P29275). The test is described as follows: Antagonist activity at human adenosine A2b receptor expressed in CHO cells expressed in inhibition of cAMP level. The arrangement: concentration or dose not given beside the values. To be noted: concentration not given here. In general terms: Cyclic AMP is a second messenger, typically raised through Gs and lowered through Gi signalling.

Test [7] shares this target. Description: Antagonist activity at human adenosine A2b receptor expressed in CHO cells expressed in inhibition of NECA-induced cAMP level. The arrangement: concentration or dose not given beside the values. The settings on record: concentration not given here.
The next test has as its target P2Y purinoceptor 12 (Homo sapiens, UniProt Q9H244). Description: Antagonist activity at human recombinant P2Y12 receptor expressed in CHO FlpIn cells assessed as reduction n 2-methylthio-ADP mediated inhibition of forskolin-induced cAMP response element-directed luciferase expression by bright-glo assay. The test is classed as functional, cell-based. In short, it runs like this: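 CHO FlpIN cells stably expressing human P2Y12 were transiently transfected with a pCRE-luc reporter. After 24 h they were switched to physiological salt solution and exposed to forskolin 1 µM ± 2-methylthio-ADP 10 nM plus varying antagonist concentrations (DMSO vehicle) for 3.5 h at 37 °C. Luminescence was read after lysis with Bright-Glo. Responses are % of 2-methylthio-ADP response with DMSO only; n=4–8.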

Test [8] has as its target T2, Adenosine receptor A3 (Homo sapiens). The test is described as follows: Displacement of [3H]ABMECA from human adenosine A3 receptor expressed in CHO cells at 10 uM. It is filed as cell-based. The settings on record: in the assay text read “[125I]ABMECA” for “[3H]ABMECA”. In short, it runs like this:
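Non-specific binding was defined with 1 µM AB-MECA. Samples were filtered on GF/B and radioactivity was counted. Results are % displacement at the tested concentration, mean ± SEM of four experiments in triplicate.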

As usually defined, the inhibition is the drop in the measured response relative to a control, in per cent. Broadly, the IC50 is the concentration needed to halve the response being measured.

Chain of P2Y purinoceptor 12 (Q9H244 whole entry): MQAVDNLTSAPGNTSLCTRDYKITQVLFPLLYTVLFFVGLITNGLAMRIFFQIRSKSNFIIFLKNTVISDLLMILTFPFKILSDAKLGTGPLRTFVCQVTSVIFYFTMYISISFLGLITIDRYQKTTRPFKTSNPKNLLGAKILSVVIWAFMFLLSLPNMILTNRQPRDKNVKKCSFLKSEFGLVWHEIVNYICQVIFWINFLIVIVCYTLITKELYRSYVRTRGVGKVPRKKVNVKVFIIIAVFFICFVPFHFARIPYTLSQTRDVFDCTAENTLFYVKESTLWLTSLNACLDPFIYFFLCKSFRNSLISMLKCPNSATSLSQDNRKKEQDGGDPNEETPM

In the case of `Nc1cc(OS(=O)(=O)c2ccccc2Cl)nc(SCc2ccccc2Cl)n1`, the Activity in [1] came to 96%; in test [2] it was 92%.
Regarding `CN(C)c1cccc2c(S(=O)(=O)Oc3cc(N)nc(SCc4ccccc4Cl)n3)cccc12`, the Activity in test [1] was found to be 101%; in test [2] it was 96%.
Consider `Cc1ccc(S(=O)(=O)Nc2cc(N)nc(SCCN)n2)cc1`, for which the Activity in test [1] and in test [2] was 91% in each case.
Consider `CSc1nc(N)cc(OS(=O)(=O)c2ccc(C)cc2)n1`, for which the Activity in test [1] amounted to 96%; in test [2] it was 120%.
For `CCCCCSc1nc(N)cc(OS(=O)(=O)c2ccccc2Cl)n1`, the Activity in test [1] turned out to be 95%; in test [2], 58%; in test [3] it was 4%; in test [4], 1%; in test [5] it was 23%. Also, the inhibition in test [6] turned out to be 8%; in test [7], 10%.
Regarding `Nc1cc(OS(=O)(=O)c2ccccc2Cl)nc(SCC(F)(F)F)n1`, the values for the Activity in [1] and in [2] were 102% and 97%, respectively.
With `O=C(Nc1ccccc1)Nc1cc(=O)[nH]c(SCc2ccccc2Cl)n1`, the Activity worked out at 94% in test [1] and 91% in test [2].
The matching figures for `Nc1cc(OCc2ccccc2Cl)nc(SCc2ccccc2Cl)n1`: 95% and 86%.
On to `CCCCCSc1nc(N)cc(OS(=O)(=O)c2ccc(C)cc2)n1`, for which the Activity in test [1] is listed as 88%; in [2] it was 96%.
As for `Nc1cc(=O)[nH]c(SCc2ccccc2Cl)n1`, the Activity in test [1] is 101%; in test [2], 88%.
For the molecule `Nc1cc(=O)[nH]c(SCCO)n1`, the Activity in [1] is listed as 99%; in test [2], 114%.
For the molecule `Cn1c(SCc2ccccc2Cl)nc(N)cc1=O`, the figures for the Activity in test [1] and in test [2] were 88% and 61%, respectively.
`Cc1ccc(S(=O)(=O)Oc2cc(N)nc(SCCN)n2)cc1`: the Activity was 96% in test [1]; 37% in [2]; 3% in [3]; 18% in test [4]; 36% in test [5]. For the same molecule, at P2Y purinoceptor 12, the IC50 came out at 8.08 µM. Moreover, the inhibition in test [6] came to 10%; in [7] it was 7%.
As for `Nc1cc(=O)[nH]c(SC(c2ccccc2)(c2ccccc2)c2ccccc2)n1`, the figures for the Activity in test [1] and in [2] were 100% and 81%, respectively.
As for `Cc1ccc(S(=O)(=O)Oc2cc(N)nc(SCCO)n2)cc1`, the Activity in test [1] came to 99%; in [2], 57%; in [3], 2%; in [4], 1%; in test [8], 46%. For the same molecule, the results for the inhibition in test [6] and in test [7] were 2% and 4%, respectively.
For `O=c1cc(O)nc(SCc2ccccc2Cl)[nH]1`, the Activity in test [1] came to 96%; in test [2], 97%.
As for `CN(C)c1cccc2c(S(=O)(=O)Oc3cc(N)nc(SCCO)n3)cccc12`, the Activity came out at 100% in test [1]; 93% in test [2]; 48% in test [3]; 1% in test [4]; 47% in test [8]. Besides, the inhibition was 7% in [6] and 5% in test [7].
`Cc1ccc(S(=O)(=O)Oc2cc(N)nc(SCc3ccccc3Cl)n2)cc1`: the Activity in [1] is reported as 100%; in test [2] it was 68%.
For the molecule `Cc1ccc(S(=O)(=O)NCCSc2nc(N)cc(=O)[nH]2)cc1`, the Activity in [1] is 89%; in test [2], 51%; in [3], 6%; in test [4] it was 1%; in test [8] it was 44%. Further, the values for the inhibition in test [6] and in test [7] were 5% and 3%, respectively.
With `CN(C)c1cccc2c(S(=O)(=O)Oc3cc(N)nc(SCC(F)(F)F)n3)cccc12`, the values for the Activity in test [1] and in [2] were 104% and 115%, respectively.
For `Cc1ccc(S(=O)(=O)Oc2cc(N)nc(SCC(F)(F)F)n2)cc1`, the values for the Activity in test [1] and in [2] were 101% and 105%, respectively.
For the molecule `CC(C)(C)OC(=O)NCCSc1nc(N)cc(=O)[nH]1`, the Activity came out at 76% in test [1]; 40% in [2]; 7% in test [3]; 7% in test [4]; 21% in test [8]. In addition, the inhibition in test [6] turned out to be 3%; in test [7], 8%.
As to `Nc1cc(OS(=O)(=O)c2ccccc2Cl)nc(SCCO)n1`, the Activity in test [1] is given as 100%; in test [2] it was 110%.
In the same order, the values of `CN(C)c1cccc2c(S(=O)(=O)Oc3cc(N)nc(SCCN)n3)cccc12` are 99% and 83%.
Take `Cc1ccc(S(=O)(=O)Oc2cc(N)nc(SCCNC(=O)OC(C)(C)C)n2)cc1`: the results for the Activity in [1] and in test [2] were 97% and 75%, respectively.
For the molecule `CCCCCSc1nc(N)cc(O)n1`, the Activity is listed as 100% in test [1] and 63% in [2].
